Results taken from ChEMBL document CHEMBL1687854 (Antimicrob Agents Chemother, 2011).

Assays:
[1] = test system: Homo sapiens; assay: Non-renal clearance in healthy human at 500 mg, iv; assay type: ADME, organism-based; details: in vivo
Outline: (§1)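 Healthy volunteers (n = 12) got a single 1-h 500-mg IV infusion. Plasma was sampled predose and at 0.25–12 h and assayed by LC-MS/MS (LLOQ 0.1 μg/ml). Noncompartmental analysis gave CL = dose/AUC0-∞ and CL_R = 0–12 h urinary amount/AUC0-12. Nonrenal CL = CL − CL_R. Values are means ± SD.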

[2] = test system: Homo sapiens; assay: Toxicity in healthy human assessed as pancreatitis at 500 mg, iv after 2 days; assay type: organism-based; details: in vivo, 48 h
[3] = test system: Homo sapiens; assay: Toxicity in healthy human assessed as pancreatitis at 500 mg, iv after 1 day; assay type: organism-based; details: in vivo, 24 h
[4] = Terminal half life in end stage renal disease patient undergoing 12 hours continuous venovenous hemodiafiltration at 500 mg, iv; assay type: ADME, organism-based; details: human, in vivo, read-out: beta t1/2 (converted)
Outline: (§2)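 Prefilter plasma was taken up to 12 h and measured by LC-MS/MS. Terminal λz came from log-linear regression over 1.5–12 h, and t1/2 = 0.693/λz (noncompartmental).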

[5] = AUC (0 to infinity) in end stage renal disease patient undergoing 12 hours continuous venovenous hemodiafiltration at 500 mg, iv; assay type: ADME, organism-based; design: dose 500 mg, route intravenous, time infinity; details: human, plasma
[6] = test system: Homo sapiens; assay: (§3) Clearance in end stage renal disease patient undergoing 12 hours continuous venovenous hemofiltration at 500 mg, iv; assay type: ADME, organism-based; details: in vivo, 12 h
[7] = as §3; assay type: ADME, organism-based; details: human, in vivo, 500 mg
[8] = AUC (0 to infinity) in end stage renal disease patient undergoing 12 hours continuous venovenous hemofiltration at 500 mg, iv; assay type: ADME, organism-based; design: dose 500 mg, time infinity, route intravenous; details: human, plasma
[9] = test system: Homo sapiens; assay: (§4) Clearance in healthy human at 500 mg, iv; assay type: ADME, organism-based; details: in vivo; outline: as §1
[10] = as §4; assay type: ADME, organism-based; details: in vivo, 500 mg; outline: as §1
[11] = test system: Homo sapiens; assay: (§5) Clearance in end stage renal disease patient undergoing 12 hours continuous venovenous hemodiafiltration at 500 mg, iv; assay type: ADME, organism-based; details: in vivo, 12 h
[12] = as §5; assay type: ADME, organism-based; details: human, in vivo, 500 mg
[13] = Renal clearance in healthy human at 500 mg, iv; assay type: ADME, organism-based, Kidney; details: in vivo, read-out: CL_renal (converted); outline: as §1
[14] = test system: Homo sapiens; assay: Non-renal clearance in end stage renal disease patient undergoing 12 hours continuous venovenous hemofiltration at 500 mg, iv; assay type: ADME, organism-based; details: in vivo
Outline: (§6)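 For dialysis-dependent subjects on CVVH or CVVHDF after a 1-h 500-mg IV infusion, nonrenal CL = CL − (CL_R + CL_CRRT). CL_CRRT was the UF (or UF/dialysate) flow rate for each collection interval × the average sieving (or saturation) coefficient, where each coefficient is the fluid/plasma concentration ratio from paired samples at 1.25–12 h. Values are means ± SD.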

[15] = test system: Homo sapiens; assay: Non-renal clearance in end stage renal disease patient undergoing 12 hours continuous venovenous hemodiafiltration at 500 mg, iv; assay type: ADME, organism-based; details: in vivo; outline: as §6
[16] = Terminal half life in end stage renal disease patient undergoing 12 hours continuous venovenous hemofiltration at 500 mg, iv; assay type: ADME, organism-based; details: human, in vivo, read-out: beta t1/2 (converted); outline: as §2

C[C@@H](O)[C@@H](C(=O)O)[C@@H]1NC(C(=O)O)=C(S[C@@H]2CN[C@H](CNS(N)(=O)=O)C2)[C@@H]1C
CL [1]: 14.2 L/h

C[C@@H](O)[C@H]1C(=O)N2C(C(=O)O)=C(S[C@@H]3CN[C@H](CNS(N)(=O)=O)C3)[C@H](C)[C@H]12 [DORIPENEM]
Activity [2]: Non-toxic
CL [1]: 6.73 L/h
Activity [3]: Toxic
half-life [4]: 3.87 h
AUC(0-inf) [5]: 87.5 µg·h/mL
CL [6]: 4.94 L/h
clearance [7]: 82.4 mL/min
AUC(0-inf) [8]: 114 µg·h/mL
CL [9]: 15.9 L/h
clearance [10]: 265 mL/min
CL [11]: 5.98 L/h
clearance [12]: 98.2 mL/min
CL renal [13]: 153 mL/min
CL [14]: 3.58 L/h
CL [15]: 4.22 L/h
half-life [16]: 4.24 h
